Most compounds without a hit are left out; they make up all but 2.9% or so of the library.
CRFR2-BP antag: CRF-BP/CRF-R2 complex antagonism; inhibition, % at 11.8 µM; HEK293 CRF-R2/CRF-BP, CRF-induced calcium fluorescence; 0.59% of 350,000 active;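 active means inhibition of the ligand-induced calcium signal above about 50% at the single tested concentration, limit read from the data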
DDE Tn7 FP inh: disrupts Tn7 cyclic peptide binding to fibrin D-Dimer-E complex; P02675; FP displacement of FITC-Tn7 peptide from fibrin DD(E); 0% = median of compound wells per plate; inhibition, % at 8.3 µM; 0.13% of 370,000 active; AID 720508;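 active means inhibition above the mean of compounds falling within the control limits plus 3 SD of them, cut at about 14% in these data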;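 further: 0% = plate median of compound wells and 100% = 10 µM Aha-Tn7 peptide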
Target sequence (P02675 whole entry, looked up): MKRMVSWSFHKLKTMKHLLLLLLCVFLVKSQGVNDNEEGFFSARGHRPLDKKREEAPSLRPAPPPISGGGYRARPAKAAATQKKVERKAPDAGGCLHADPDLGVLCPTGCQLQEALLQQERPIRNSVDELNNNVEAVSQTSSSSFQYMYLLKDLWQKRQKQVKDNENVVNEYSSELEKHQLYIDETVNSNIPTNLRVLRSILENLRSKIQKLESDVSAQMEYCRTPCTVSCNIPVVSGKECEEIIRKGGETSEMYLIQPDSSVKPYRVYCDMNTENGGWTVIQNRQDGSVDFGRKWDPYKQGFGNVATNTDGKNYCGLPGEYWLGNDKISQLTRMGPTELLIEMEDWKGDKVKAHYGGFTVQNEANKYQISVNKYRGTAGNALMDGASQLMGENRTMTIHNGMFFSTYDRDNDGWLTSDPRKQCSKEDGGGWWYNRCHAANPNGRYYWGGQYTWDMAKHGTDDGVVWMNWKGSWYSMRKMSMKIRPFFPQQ
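Assay system: Human fibrin DD(E) protein | Medium: Tris buffer with calcium and detergent, pH 7.8 | Reagent: 0.1 µM fluorescent Tn7 | Compound dosing: Single point at 8.3 µM | Times: 10 min preincubation, 3 h with tracer, room temperature | Detection: Fluorescence polarization of the labelled Tn7 tracer | Controls: Aha-Tn7 high control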
CendR NRP1 mod: modulators of CendR peptide binding to human neuropilin-1. O14786. inhibition, % at 25 µM. 0.85% of 360,000 active. FAM-RPARPAR peptide binding to NRP-1, fluorescence polarization;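 active means inhibition or corrected inhibition above about 18%, plus a signal ratio from 0.5 to 1.5, limit read from the data, passing the limit was not always enough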
DDE Tn6 FP inh: inhibitors of Tn6 peptide binding to human fibrin DD(E). Fibrin DD(E) TRITC-Tn6 fluorescence polarization displacement. inhibition, % at 8.3 µM. P02675. 0.21% of 370,000 active. AID 720509;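 active means inhibition above a per-campaign cutoff: mean of compounds within control limits plus 3 SD, cut at about 15% in these data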;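 further: 0% = median of all compound wells on the plate and 100% = blocking peptide control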
KLK7 zymogen act: proKLK7 (human) activation, primary screen. purified proKLK7, EDANS-DABCYL substrate fluorescence; 100% is mature enzyme control, 0% vehicle. activation, % at 7 µM. 0.9% of 370,000 active. AID 652039;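 active means activation above the mean of all tested compounds plus 3 SD, computed per campaign excluding outliers beyond control limits, cut at about 13% in these data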
CRFR2-BP ag: agonists of human CRF-binding protein/CRF-R2 receptor complex. HEK293 CRF-R2/CRF-BP, calcium dye fluorescence (FLIPR); percent of saturating CRF peptide response. activation, % at 13.2 µM. 0.46% of 350,000 active. AID 588473;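 active means activation of at least 50%, plus an integration ratio under a set limit after plate pattern correction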;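 further: plate controls were neutral control wells without compound for no effect and CRF at EC100 for full effect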
Active calls of the source: *.

What do the screens show for `Cc1c(C(=O)N2CCCCC2)oc2ccc(Br)cc12`?
CRFR2-BP antag: 6.1; DDE Tn7 FP inh: 4.7; CendR NRP1 mod: -10.4; DDE Tn6 FP inh: -6.1; KLK7 zymogen act: -0.2; CRFR2-BP ag: 0.2

How did COC(=O)[C@H]1C[C@@]2(N3CCCCC3)c3ccccc3N(S(=O)(=O)c3ccccc3)[C@H]2N1 do in these assays?
DDE Tn7 FP inh: -4.0; DDE Tn6 FP inh: 1.4; KLK7 zymogen act: 0.1

What do the screens show for `O=C(Nc1ccc(F)cc1)OCc1cn(Cc2ccccc2Cl)nn1`?
DDE Tn7 FP inh: -7.8; DDE Tn6 FP inh: -3.0; KLK7 zymogen act: 0.2

Results for COc1ccc(N2CCCN(CC(=O)Nc3ccccc3C)CC2)cc1 ?
DDE Tn7 FP inh: 1.4; DDE Tn6 FP inh: 8.5; KLK7 zymogen act: 0.4

Results for Cc1ccc(CC(=O)Nc2ccc(F)c([N+](=O)[O-])c2)cc1C ?
CRFR2-BP antag: 3.9; DDE Tn7 FP inh: 0.0; CendR NRP1 mod: 14.4; DDE Tn6 FP inh: 0.6; KLK7 zymogen act: -0.5; CRFR2-BP ag: -0.2

Results for COC(=O)c1cc(S(=O)(=O)NCC2CCN(C(=O)C(=O)c3cccs3)CC2)cs1 ?
DDE Tn7 FP inh: 0.2; DDE Tn6 FP inh: -8.3; KLK7 zymogen act: -0.2

What do the screens show for `C[C@@H]1CCN(C2CC2)S(=O)(=O)c2ccc(N3CC[C@@H](O)C3)cc2O1`?
DDE Tn7 FP inh: 1.6; DDE Tn6 FP inh: 1.2; KLK7 zymogen act: 0.2

What do the screens show for `COc1cc(C(=O)Nc2cc3c(cc2N2CCCCC2)n(C)c(=O)n3C)cc(OC)c1OC`?
CRFR2-BP antag: 1.3; DDE Tn7 FP inh: -1.1; CendR NRP1 mod: 28.5*; DDE Tn6 FP inh: 3.0; KLK7 zymogen act: 0.4; CRFR2-BP ag: 0.1

How did CC(C)[C@H](NC(=O)CC1CCCC1)C(=O)N1CCC[C@H]1C(=O)NCc1ccccc1 do in these assays?
DDE Tn7 FP inh: -4.6; DDE Tn6 FP inh: 5.3; KLK7 zymogen act: 0.0

Results for CC(C)OP(=O)(c1ccc(N(C)C)cc1)C(Nc1ccccc1)c1ccccc1 (stereo not drawn) ?
CRFR2-BP antag: -16.8; DDE Tn7 FP inh: 5.0; CendR NRP1 mod: 30.8*; DDE Tn6 FP inh: 3.4; KLK7 zymogen act: 0.0; CRFR2-BP ag: -0.1

What do the screens show for `COc1ccc(F)cc1-c1cc(C(C)=O)c2n(c1=O)CCC2`?
DDE Tn7 FP inh: 7.3; DDE Tn6 FP inh: 5.7; KLK7 zymogen act: -0.3

What do the screens show for `C#CCNC(=O)C[C@H]1C[C@@]2(C(=O)OC)C(=C[C@H](C(C)(C)C)O[C@@H]2C)N(Cc2ccccc2)C1=O`?
DDE Tn7 FP inh: 2.6; DDE Tn6 FP inh: 4.2; KLK7 zymogen act: 0.1

Results for O=C(O)c1c2c(nc3ccccc13)/C(=C/c1ccc(OC(F)F)cc1)CCC2 ?
CRFR2-BP antag: 13.6; DDE Tn7 FP inh: 7.0; CendR NRP1 mod: 12.0; DDE Tn6 FP inh: -3.4; KLK7 zymogen act: 2.5; CRFR2-BP ag: 0.9

What do the screens show for `COc1ccnc(CSC(N)=Nc2ccc(F)cc2)c1`?
CRFR2-BP antag: 86.4*; DDE Tn7 FP inh: -1.9; CendR NRP1 mod: -13.6; DDE Tn6 FP inh: 4.3; KLK7 zymogen act: -1.5; CRFR2-BP ag: 5.7

Results for CCc1ccc(C2C(C#N)=C(N)SC(N)=C2C#N)cc1 ?
CRFR2-BP antag: -25.6; DDE Tn7 FP inh: 0.3; CendR NRP1 mod: 132.0; DDE Tn6 FP inh: 1.1; KLK7 zymogen act: -0.3; CRFR2-BP ag: 50.2*

How did CCOc1cc(C(=O)NCCN2CCOCC2)cc(OCC)c1OCC do in these assays?
CRFR2-BP antag: -3.2; DDE Tn7 FP inh: 2.3; CendR NRP1 mod: 26.3*; DDE Tn6 FP inh: 7.1; KLK7 zymogen act: -0.2; CRFR2-BP ag: -1.8

What do the screens show for `O=C(N/N=C/c1cccc2ccccc12)c1cc2ccccc2o1`?
CRFR2-BP antag: -10.5; DDE Tn7 FP inh: 2.4; CendR NRP1 mod: 4.5; DDE Tn6 FP inh: -3.1; KLK7 zymogen act: -5.9; CRFR2-BP ag: 12.8

Results for COc1cc(/C=C2\SC(=Nc3ccc(Cl)c(C(=O)O)c3)NC2=O)c(Br)c(Br)c1O ?
CRFR2-BP antag: -194.4; DDE Tn7 FP inh: -28.1; CendR NRP1 mod: 133.2; DDE Tn6 FP inh: -11.3; KLK7 zymogen act: -0.2; CRFR2-BP ag: 201.2*

Results for CC1=C/C(=C(/c2cc(C)c(O)c(Br)c2)c2ccccc2S(=O)(=O)O)C=C(Br)C1=O ?
CRFR2-BP antag: 8.1; DDE Tn7 FP inh: -3.3; CendR NRP1 mod: 39.8*; DDE Tn6 FP inh: 11.4; KLK7 zymogen act: -0.1; CRFR2-BP ag: 0.7
